S100A4 MyoIIA: inhibitors of S100A4-myosin IIA peptide binding, primary screen, biochemical, fluorescence polarization, TAMRA-MyoIIA peptide; inhibition, % at 10.7 µM; 0.14% of 360,000 active;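 active = mean inhibition of at least 70% across replicates, with every replicate also reaching that level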
Target sequence (P26447 whole entry, looked up): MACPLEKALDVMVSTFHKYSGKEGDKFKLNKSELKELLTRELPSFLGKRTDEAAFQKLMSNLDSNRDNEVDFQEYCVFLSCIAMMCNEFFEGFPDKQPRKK
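Material: S100A4 monomer protein | Medium: HEPES pH 7.2 with CaCl2, KCl, NaCl, DTT, Triton | Reagent: Labelled myosin peptide probe, 5 nM | Doses: One dose per compound | Times: 5 min incubation before reading | Benchmarks: Neutral control DMSO, positive control TFP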
FGF22 binding: binders of human FGF22 protein, primary screen, FGF22 synaptogenesis inhibitor project, biophysical, thermal shift, single point; activity (Tm shift, normalised), % at 9.99 µM; recombinant FGF22 thermal shift, SYPRO orange fluorescence; percent of sucrose octasulfate shift, DMSO zero; 1.5% of 340,000 active;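 active = mean Tm shift, scaled 0 neutral to 100 positive control, at about 1.3% or above, every replicate too, limit read from the data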
Target sequence (Q9HCT0 whole entry, looked up): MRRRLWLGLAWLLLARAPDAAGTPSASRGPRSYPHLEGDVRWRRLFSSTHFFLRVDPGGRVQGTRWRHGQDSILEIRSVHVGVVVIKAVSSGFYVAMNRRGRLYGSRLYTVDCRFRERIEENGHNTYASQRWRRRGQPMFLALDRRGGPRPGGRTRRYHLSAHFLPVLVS
E-sel inducer: E-selectin induction in HUVECs, primary screen, imaging, HUVEC, immunofluorescence imaging, single point; AID 686992, 2013; activation, % at 7.58 µM; 0.37% of 260,000 active; P16581; normalized: neutral wells 0, TNF-alpha wells 100;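 active = mean E-selectin-positive cell signal at least 10% of the positive control, reached in at least 60% of replicates, without over 20% cell loss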
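Assay system: HUVEC primary endothelial cells. Input: 3,000 HUVEC seeded per well. Doses: one compound dose added by pin transfer. Read-out basis: % PE-positive cells. Benchmarks: TNF-alpha high, DMSO low. Detection: immunofluorescence imaging. Buffer or medium: EGM-2, gelatin.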
CFTR F508del cor: F508del CFTR correction, initial screen, CFBE line, single point | CFBE cells, YFP halide quenching; stimulated with forskolin plus potentiator P3; % fluorescence drop versus neutral controls | activity (quench increase), % at 7.58 µM | 0.36% of 350,000 active;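 active = mean added fluorescence quench of at least 8% versus neutral control, with both replicates also reaching 8%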;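 also: cells transiently co-express mutant CFTR-F508del with the halide-sensitive YFP; corrector assay measuring rescue of mutant channel to the surface after 24 h compound exposure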
Env fusion inh: inhibitors of HIV-1 Env-driven cell-cell fusion, primary screen, HeLa-JRFL effector, CEM21 target cells, luciferase. 1.1% of 360,000 active. inhibition, % at 12.3 µM;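 active = mean replicate inhibition score of at least 50 and every replicate individually at or above 50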;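 also: 0% = plate neutral controls and 100% = maraviroc near 300 nM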
The depositor's hits bear a star; x = no result shown; ! = repeats disagree; [ ] = dose if it differs, or a comment. Compounds with a hit are over-represented: about 2.7% of the library has one in this group of screens.

SMILES	S100A4 MyoIIA	FGF22 binding	E-sel inducer	CFTR F508del cor	Env fusion inh
CC(=O)OC1CC(OC2C(O)CC(OC3C(O)CC(OC4CCC5(C)C(CCC6C5CCC5(C)C(C7=CC(=O)OC7)C(O)CC65O)C4)OC3C)OC2C)OC(C)C1OC1OC(CO)C(O)C(O)C1O (configuration not stated)	59	0	0	-3	85*
CCCNC(=O)[C@H]1[C@H](CO)[C@H]2Cn3c(cccc3=O)[C@H]2N1CC	15	x	-1	0	x
C/C=C/c1ccc(C2[C@@H]3CN(Cc4cocn4)C[C@H]2N3)cc1 (some centres not stated)	2	x	0	0	x
Cn1nc(-c2ccc(OCC(=O)N3CCN(Cc4ccccc4)CC3)cc2)c2ccccc2c1=O	x	x	x	x	71*
Cc1ccc(-c2cc(-c3ccc(C)cc3)[n+](-c3ccc(C(=O)[O-])cc3)c(-c3ccc(C)cc3)c2)cc1	-4	0	0	0	10
CC(C)(C)NS(=O)(=O)c1ccc(OCC(=O)N2CCN(Cc3ccccc3)CC2)cc1	-2	44*	x	2	20
COC(=O)[C@H]1[C@H](CO)[C@H]2Cn3c(ccc(-c4ccccc4OC)c3=O)[C@@H]1N2Cc1ccccc1	x	x	0	x	19[16.7 µM]
Cc1cccc(S(=O)(=O)N2[C@@H]3Cn4c(ccc(-c5ccccc5)c4=O)[C@H]2[C@@H](C(=O)O)[C@@H]3CO)c1	-4	0	0	-1	x
c1ccc2nc(N3CCNCC3)ccc2c1	-2	0	70*!	9.8*!	-10
c1ccc2c(N3CCNCC3)cccc2c1	0	0	0	3	5
c1ccc(-c2cc(-c3ccccc3)[n+](-c3ccccc3)c(-c3ccccc3)c2)cc1	-2	1	-3	1	80*
O=C(Cc1cccnc1)N1CCCCN2[C@H](C1)[C@H](c1ccc(/C=C/c3ccccc3)cc1)[C@@H]2CO	-6	0	0	3	x
O=C(c1ccc2c(c1)ncn2-c1ccc(F)cc1F)N1CCC2(CC1)OCCO2	-12	44*	x	-1	-36
CP(=O)(O)CN1CCCCC1	1	44*	x	1	6
COc1ccc(-c2[nH]ncc2CNC(C)Cc2ccsc2)c(F)c1 (configuration not stated)	-1	0	x	1	44
COC(=O)[C@@H]1[C@@H](CO)[C@@H]2Cn3c(ccc(-c4ccc(OC)cc4)c3=O)[C@H]1N2C(=O)c1ccccc1F	-10	0	0	1	x
CN1CCN(C(=O)CN=[N+]=[N-])CC1	-5	0	x	2	-16[16.7 µM]
COc1cccc(C2(O)CCN(CC(=O)Nc3nc(C)cs3)CC2)c1	2	43*	0	4	25
O=C(Cc1ccncc1)N1CCCCN2[C@@H](CO)[C@H](c3ccc(C#Cc4ccccc4F)cc3)[C@@H]2C1	-12	0	1	5	x
CC12CCC3C(CCC4(O)CC(O)CCC34C=O)C1(O)CCC2C1=CC(=O)OC1 (configuration not stated)	-4	0	0	-2	-1
CCOP(=O)(OCC)c1cccc(O)c1	-1	45*	x	1	-11
CCN(CCNc1ccc([N+](=O)[O-])c2cccnc12)S(=O)(=O)c1ccc(Cl)cc1	x	x	x	x	81*
COc1cc(C(=O)NN=Cc2ccc(N(CCCl)CCCl)cc2)cc(OC)c1OC	3	44*	0	-3	-63
COC(=O)[C@H]1[C@H](CO)[C@H]2Cn3c(ccc(-c4cccnc4)c3=O)[C@@H]1N2S(=O)(=O)c1ccccc1F	-2	0	0	-2	x
CCOP(=O)(C#Cc1ccccc1)C(O)c1ccc(Br)cc1 (configuration not stated)	2	0	0	10*	18
SMILES	S100A4 MyoIIA	FGF22 binding	E-sel inducer	CFTR F508del cor	Env fusion inh
COc1ccc(OC(=O)N(C)C[C@H]2OCc3ccccc3-c3c(n(C)c4ccccc34)C(=O)N([C@H](C)CO)C[C@H]2C)cc1	3	x	0	1	x
O=C(CSC1c2ccccc2-c2ccccc21)N/N=C/c1ccccc1O	x	x	x	x	61*
CCN(CCNc1ccc([N+](=O)[O-])c2cccnc12)S(=O)(=O)c1ccccc1	x	x	x	x	-162
O=c1[nH]c(=O)n(-c2cccc3ccccc23)c(O)c1/C=N/N1CCCCC1c1cccnc1 (configuration not stated)	-9	43	0	8.0*	10
COC(=O)[C@H]1[C@H](CO)[C@H]2Cn3c(ccc(C4=CCCCC4)c3=O)[C@@H]1N2Cc1ccccc1OC	-5	x	-1	2	x
O=C(C1CC1)N1C[C@@H]2N[C@H](C1)[C@@H]2c1ccc(-c2ccncc2)cc1	-2	x	0	-4	x
Cc1ccc(OP(=O)(NC(C)c2ccccc2)Oc2ccc(C)cc2)cc1 (configuration not stated)	0	43*	x	2	2
C[C@@H]1CN([C@@H](C)CO)C(=O)c2c(c3ccccc3n2C)-c2ccccc2CO[C@@H]1CN(C)C(=O)Oc1ccccc1	-5	0	0	3	x
O=C(Cc1cccnc1)N1CCCCN2[C@H](CO)[C@H](c3ccc(/C=C/c4ccccc4)cc3)[C@@H]2C1	0	0	0	-1	x
Cc1ccc(-c2cc(-c3ccccc3)cc(-c3ccccc3)[n+]2-c2ccccc2)cc1	-5	0	0	3	23
CCCNS(=O)(=O)c1ccc(OCC(=O)N2CCN(Cc3ccccc3)CC2)cc1	x	x	-1	x	49
O=C(NC[C@H]1CC[C@@H]2NC[C@@H]2O1)C1CCCC1	-8	x	x	-3	-22[16.7 µM]
CC(Cc1ccsc1)NCc1cn[nH]c1-c1ccc(F)cc1F (configuration not stated)	-1	0	0	-2	63*
COc1ccc(-c2ccc([C@@H]3[C@@H](CO)N4CCCCN(C(=O)Cc5ccncc5)C[C@@H]34)cc2)cc1	-16	0	0	0	x
Cc1ccc(NP(=O)(Oc2ccccc2)Oc2ccccc2)cc1	-1	0	x	-4	-2
CC(=O)OC1CC2(O)C3CCC4CC(O)CCC4(C)C3CCC2(C)C1C1=CC(=O)OC1 (configuration not stated)	-7	0	6	-2	102*
COc1ccc(OC(=O)N(C)C[C@@H]2OCc3ccccc3-c3c(n(C)c4ccccc34)C(=O)N([C@H](C)CO)C[C@@H]2C)cc1	-2	0	0	2	69*
CN(C)c1ccc(-[n+]2c(-c3ccccc3)cc(-c3ccccc3)cc2-c2ccccc2)cc1	-8	1	x	8.3*	94*

Source: PubChem BioAssay
